In brackets after ≈: the same amount, converted by molar mass. Activity calls are given as the source filed them. The calls are words filed in the database; no cut-off is given here.
Key:
[1] = system: Acinetobacter baumannii; experiment: Antibacterial activity against Acinetobacter baumannii PFGE type A isolate by Etest MBL strip method in presence of EDTA; type: functional
In short: (§1)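 Imipenem MIC and MBL activity were read with Etest MBL strips on all PFGE type A isolates. A. baumannii AC-54/97, an IMP-2 MBL producer, was the MBL-positive reference strain.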

[2] = system: Acinetobacter baumannii; experiment: Antibacterial activity against Acinetobacter baumannii PFGE type A isolate assessed as reduction of MIC by microdilution method in presence of 200 mg/liter cloxacillin; type: functional, organism-based
In short: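 AmpC contribution was probed by liquid microdilution per CLSI M7-A6. Carbapenem MICs were read with and without 200 mg/liter cloxacillin.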

[3] = system: Acinetobacter baumannii; experiment: Antibacterial activity against Acinetobacter baumannii PFGE type A isolate assessed as reduction of MIC by microdilution method in presence of 200 mM NaCl; type: functional
In short: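 Broth microdilution MIC per CLSI M7-A6 with CLSI breakpoints. Carbapenem MICs compared with and without 200 mM NaCl to gauge the oxacillinase contribution. blaOXA-58-carrying PFGE type 1 isolates served as CHDL-positive reference and a blaOXA-58-negative PFGE type 2 isolate as CHDL-negative reference.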

[4] = system: Acinetobacter baumannii; experiment: Ratio of MIC for imipenem-susceptible Acinetobacter baumannii Ab F PFGE type B transconjugant to MIC for imipenem-susceptible Acinetobacter baumannii Ab F PFGE type B transconjugant in presence of 200 nM NaCl; type: functional; conditions: in the assay text read “200 mM NaCl” for “200 nM NaCl”
In short: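 Carbapenem MICs measured by liquid microdilution with and without 200 mM NaCl, to gauge the oxacillinase contribution. Controls were blaOXA-58-carrying PFGE type 1 isolates (CHDL-positive) and a blaOXA-58-negative PFGE type 2 isolate (CHDL-negative). Transconjugants came from filter mating into recipient Ab F and were selected on brain heart infusion agar with imipenem 16 mg/liter plus trimethoprim-sulfamethoxazole 250 mg/liter.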

[5] = system: Acinetobacter baumannii; experiment: Antibacterial activity against Acinetobacter baumannii PFGE type A isolate by Etest MBL strip method; type: functional; in short: as §1
[6] = system: Acinetobacter baumannii; experiment: Antibacterial activity against Acinetobacter baumannii PFGE type A isolate by microdilution method; type: functional
In short: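 MIC by broth microdilution following CLSI M7-A6; susceptibility interpreted with CLSI breakpoints.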

[7] = system: Acinetobacter baumannii; experiment: Antibacterial activity against imipenem-susceptible Acinetobacter baumannii Ab F PFGE type B transconjugant by microdilution method; type: functional
In short: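 Transconjugants came from filter mating of imipenem-resistant donors Ab 1 or Ab 8 (PFGE type A) with recipient Ab F (PFGE type B). They were selected on brain heart infusion agar with imipenem 16 mg/liter plus trimethoprim-sulfamethoxazole 250 mg/liter. MICs were then read by microdilution per CLSI M7-A6.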

[8] = system: Acinetobacter baumannii; experiment: Antibacterial activity against Acinetobacter baumannii PFGE type A isolate by microdilution method in presence of Sulbactam; type: functional
[9] = system: Acinetobacter baumannii; experiment: Antibacterial activity against Acinetobacter baumannii PFGE type A isolate by microdilution method in presence of Tazobactam; type: functional

Compound	MIC50 [6] [µg/mL]	MIC90 [6] [µg/mL]	also measured
C[C@@H](O)[C@H]1C(=O)N2C(C(=O)O)=C(SCCNC=N)C[C@H]12 [IMIPENEM ANHYDROUS]	16 (≈ 53.4 µM)	16 (≈ 53.4 µM)	MIC [1]: 4 µg/mL; Activity [2]: inactive; MIC [3]: 2 µg/mL; Ratio [4]: 8; MIC [5]: 8 µg/mL (≈ 26.7 µM); MIC [7]: 16 µg/mL (≈ 53.4 µM)
NCC[C@H](O)C(=O)N[C@@H]1C[C@H](N)[C@@H](O[C@H]2O[C@H](CN)[C@@H](O)[C@H](O)[C@H]2O)[C@H](O)[C@H]1O[C@H]1O[C@H](CO)[C@@H](O)[C@H](N)[C@H]1O [AMIKACIN]	64 (≈ 109 µM)	125 (≈ 213 µM)	MIC [6]: 64 µg/mL (≈ 109 µM)
GENTAMICIN	125	250	
C[C@@H](O)[C@H]1C(=O)N2C(C(=O)O)=C(S[C@@H]3CN[C@H](C(=O)N(C)C)C3)[C@H](C)[C@H]12 [MEROPENEM]	8 (≈ 20.9 µM)	8 (≈ 20.9 µM)	
CC1(C)S[C@@H]2[C@H](NC(=O)[C@H](N)c3ccccc3)C(=O)N2[C@H]1C(=O)O [AMPICILLIN]			MIC [8]: 8 µg/mL; MIC50 [8]: 8 µg/mL; MIC90 [8]: 16 µg/mL
CO/N=C(\C(=O)N[C@@H]1C(=O)N2C(C(=O)[O-])=C(C[N+]3(C)CCCC3)CS[C@H]12)c1csc(N)n1 [CEFEPIME]	16 (≈ 33.3 µM)	32 (≈ 66.6 µM)	MIC [6]: 16 µg/mL (≈ 33.3 µM)
O=C(O)c1cn(C2CC2)c2cc(N3CCNCC3)c(F)cc2c1=O [CIPROFLOXACIN]	64 (≈ 193 µM)	250 (≈ 754 µM)	
CCN1CCN(C(=O)N[C@@H](C(=O)N[C@@H]2C(=O)N3[C@@H]2SC(C)(C)[C@@H]3C(=O)O)c2ccccc2)C(=O)C1=O [PIPERACILLIN]			MIC [9]: 125 µg/mL; MIC50 [9]: 125 µg/mL; MIC90 [9]: 250 µg/mL
CC(C)(O/N=C(\C(=O)N[C@@H]1C(=O)N2C(C(=O)[O-])=C(C[n+]3ccccc3)CS[C@H]12)c1csc(N)n1)C(=O)O [CEFTAZIDIME]	250 (≈ 457 µM)	250 (≈ 457 µM)	Activity [2]: inactive; Activity [3]: inactive
COLISTIN	2	4	
